Measured values reported in ChEMBL document CHEMBL1828575, “Design, synthesis and antiproliferative activities of biarylolefins based on polyhydroxylated and carbohydrate scaffolds” (Eur J Med Chem, 2011).

Columns and labels:
Assay type in all cases: functional
[1] = test system: ACHN; assay: Cytotoxicity against human ACHN cells assessed as cellular growth at 10 uM after 48 hrs by SRB assay
Method in brief: (§1)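 NCI60 single-dose screen of cells in RPMI 1640 with 5% FBS and 2 mM L-glutamine, preincubated 24 h at 37 °C, 5% CO₂. Cells were then exposed 48 h to compound added from DMSO stock. TCA-fixed, stained with 0.4% SRB in 1% acetic acid, dye solubilised in 10 mM Tris base and read at 515 nm. Growth is given as percent of untreated control.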

[2] = test system: OVCAR-5; assay: Antitumor activity against human OVCAR5 cells after 48 hrs by SRB assay; settings: OVCAR-5, 48 h
Method in brief: (§2)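 NCI60 panel in RPMI 1640 with 5% FBS and 2 mM L-glutamine. Cells were plated at 5000–40,000/well by doubling time, held 24 h, then time-zero plates were TCA-fixed. Five concentrations (10-fold or half-log dilutions of DMSO stocks) were applied for 48 h at 37 °C, 5% CO2. Cells were fixed with cold TCA (10% final adherent, 16% suspension) and stained with 0.4% SRB. Bound dye was dissolved in 10 mM Tris and read at 515 nm. GI50, TGI and LC50 were calculated per line.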

[3] = test system: CCRF-CEM; assay: Antitumor activity against human CCRF-CEM cells after 48 hrs by SRB assay; method in brief: as §2
[4] = test system: MDA-MB-231; assay: Cytotoxicity against human MDA-MB-231 cells assessed as cellular growth at 10 uM after 48 hrs by SRB assay
Method in brief: (§3)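 NCI-60 panel lines grown in RPMI 1640 with 5% FBS and 2 mM L-glutamine. Plated at 5000–40,000 cells/well and preincubated 24 h at 37 °C, 5% CO₂, with time-zero plates fixed in TCA. Compounds, dissolved in DMSO and diluted in medium, were applied for 48 h. Cells were TCA-fixed (10% final for adherent, 16% for suspension) and stained with 0.4% SRB in 1% acetic acid. Dye was solubilised in 10 mM Tris base and read at 515 nm; growth was expressed as a percentage of untreated control.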

[5] = test system: SK-MEL-2; assay: Cytotoxicity against human SK-MEL-2 cells assessed as cellular growth at 10 uM after 48 hrs by SRB assay; method in brief: as §3
[6] = Antitumor activity against human Hs 578T cells after 48 hrs by SRB assay; settings: for CC50: read-out: LC50 (the source's name); method in brief: as §2
[7] = test system: SNB-19; assay: Cytotoxicity against human SNB19 cells assessed as cellular growth at 10 uM after 48 hrs by SRB assay; method in brief: as §3
[8] = test system: MOLT-4; assay: Cytotoxicity against human MOLT4 cells assessed as cellular growth at 10 uM after 48 hrs by SRB assay; method in brief: as §3
[9] = test system: MDA-MB-468; assay: Cytotoxicity against human MDA-MB-468 cells assessed as cellular growth at 10 uM after 48 hrs by SRB assay; method in brief: as §3
[10] = test system: T47D; assay: Cytotoxicity against human T47D cells assessed as cellular growth at 10 uM after 48 hrs by SRB assay; method in brief: as §3
[11] = test system: COLO 205; assay: Cytotoxicity against human COLO205 cells assessed as cellular growth at 10 uM after 48 hrs by SRB assay; method in brief: as §1
[12] = test system: CAKI-1; assay: Antitumor activity against human Caki1 cells after 48 hrs by SRB assay; settings: CAKI-1, 48 h; method in brief: as §2
[13] = test system: SF-295; assay: Cytotoxicity against human SF295 cells assessed as cellular growth at 10 uM after 48 hrs by SRB assay; method in brief: as §3
[14] = test system: UACC-62; assay: Antitumor activity against human UACC62 cells after 48 hrs by SRB assay; settings: UACC-62, 48 h
Method in brief: (§4)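 NCI60 panel cells grown in RPMI 1640 with 5% FBS and 2 mM L-glutamine, plated at 5000–40,000 cells/well and preincubated 24 h at 37 °C, 5% CO₂. Compound was added from DMSO at five concentrations, 10-fold or 1/2 log dilutions, then incubated 48 h.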

[15] = test system: CCRF-CEM; assay: Cytotoxicity against human CCRF-CEM cells assessed as cellular growth at 10 uM after 48 hrs by SRB assay; method in brief: as §1
[16] = test system: UO-31; assay: Antitumor activity against human UO31 cells after 48 hrs by SRB assay; settings: UO-31, 48 h; method in brief: as §4
[17] = test system: HT-29; assay: Cytotoxicity against human HT-29 cells assessed as cellular growth at 10 uM after 48 hrs by SRB assay; method in brief: as §1
[18] = test system: NCI-H226; assay: Antitumor activity against human NCI-H226 cells after 48 hrs by SRB assay; settings: NCI-H226, 48 h; method in brief: as §2
[19] = test system: SF-539; assay: Antitumor activity against human SF539 cells after 48 hrs by SRB assay; settings: SF-539, 48 h; for CC50: read-out: LC50 (the source's name); method in brief: as §4
[20] = test system: MCF7; assay: Cytotoxicity against human MCF7 cells assessed as cellular growth at 10 uM after 48 hrs by SRB assay; method in brief: as §3
[21] = test system: Malme-3M; assay: Cytotoxicity against human MALME-3M cells assessed as cellular growth at 10 uM after 48 hrs by SRB assay; method in brief: as §3
[22] = test system: HCT-15; assay: Antiproliferative activity against human HCT15 cells after 48 hrs by SRB assay; settings: HCT-15, 48 h
Method in brief: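 NCI60 screen: cells grown in RPMI 1640 with 5% FBS and 2 mM L-glutamine, plated at 5000–40,000 cells/well by doubling time, preincubated 24 h at 37 °C with 5% CO2. Compounds were diluted from DMSO stocks and given for 48 h, at five concentrations for dose response. A time-zero plate was TCA-fixed. Cells were TCA-fixed, stained with 0.4% SRB and read at 515 nm, with growth expressed relative to untreated controls.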

[23] = test system: IGROV-1; assay: Cytotoxicity against human IGROV1 cells assessed as cellular growth at 10 uM after 48 hrs by SRB assay; method in brief: as §1
[24] = read-out: LC50 (the source's name)
[25] = read-out: pLC50 (the source's name) (converted)

COc1ccc(/C(=C2/O[C@@H]([C@H]3COC(C)(C)O3)[C@H]3OC(C)(C)O[C@@H]23)c2cc(OC)c(OC)c(OC)c2)cc1O
Activity [1]: 44.73% | GI50 ([2]; read-out: GI50): > 1 µM | CC50 [2, 24]: > 100 µM | TGI ([2]; read-out: TGI): > 100 µM | GI50 ([2]; read-out: pGI50 (converted)): 100 µM | CC50 [2, 25]: > 100 µM | TGI ([2]; read-out: pTGI (converted)): > 100 µM | GI50 ([3]; read-out: GI50): 3.75 µM | CC50 [3, 24]: > 100 µM | TGI ([3]; read-out: TGI): > 100 µM | GI50 ([3]; read-out: pGI50 (converted)): 3.72 µM | CC50 [3, 25]: > 100 µM | TGI ([3]; read-out: pTGI): > 100 µM | Activity [4]: 43.9% | Activity [5]: 103.26% | GI50 [6]: 2.83 µM | TGI [6]: 7.88 µM | CC50 [6]: > 100 µM | Activity [7]: 47.41% | Activity [8]: 59.94% | Activity [9]: 96.42% | Activity [10]: 120.98% | Activity [11]: 120.76% | GI50 ([12]; read-out: GI50): 3.73 µM | CC50 [12, 24]: 29.8 µM | TGI ([12]; read-out: TGI): > 100 µM | GI50 ([12]; read-out: pGI50 (converted)): 37.2 µM | CC50 [12, 25]: > 100 µM | TGI ([12]; read-out: pTGI (converted)): > 100 µM | Activity [13]: 85.23% | GI50 ([14]; read-out: GI50): 5.79 µM | CC50 [14, 24]: > 100 µM | TGI ([14]; read-out: TGI): > 100 µM | GI50 ([14]; read-out: pGI50 (converted)): 57.5 µM | CC50 [14, 25]: > 100 µM | TGI ([14]; read-out: pTGI (converted)): > 100 µM | Activity [15]: 47.94% | GI50 ([16]; read-out: GI50): 7.53 µM | CC50 [16, 24]: > 100 µM | TGI ([16]; read-out: TGI): 77.8 µM | GI50 ([16]; read-out: pGI50 (converted)): 7.59 µM | CC50 [16, 25]: > 100 µM | TGI ([16]; read-out: pTGI (converted)): 77.6 µM | Activity [17]: 107.45% | GI50 ([18]; read-out: GI50): 2.59 µM | CC50 [18, 24]: > 100 µM | TGI ([18]; read-out: TGI): > 100 µM | GI50 ([18]; read-out: pGI50 (converted)): 25.7 µM | CC50 [18, 25]: > 100 µM | TGI ([18]; read-out: pTGI (converted)): > 100 µM | GI50 [19]: 2.59 µM | TGI [19]: 6.63 µM | CC50 [19]: > 100 µM

COc1ccc(/C(=C2\O[C@@H]([C@H]3COC(C)(C)O3)[C@H]3OC(C)(C)O[C@@H]23)c2cc(OC)c(OC)c(OC)c2)cc1O
Activity [1]: 49.46% | GI50 ([2]; read-out: GI50): 59.6 µM | CC50 [2, 24]: > 100 µM | TGI ([2]; read-out: TGI): > 100 µM | GI50 ([2]; read-out: pGI50 (converted)): 60.3 µM | CC50 [2, 25]: > 100 µM | TGI ([2]; read-out: pTGI (converted)): > 100 µM | GI50 ([3]; read-out: GI50): 5.45 µM | CC50 [3, 24]: > 100 µM | TGI ([3]; read-out: TGI): > 100 µM | GI50 ([3]; read-out: pGI50 (converted)): 5.5 µM | CC50 [3, 25]: > 100 µM | TGI ([3]; read-out: pTGI): > 100 µM | Activity [20]: 60.66% | Activity [4]: 54.45% | Activity [21]: 69.57% | CC50 [22, 24]: > 100 µM | CC50 [22, 25]: > 100 µM | GI50 [6]: 4.44 µM | TGI [6]: 53.4 µM | CC50 [6]: > 100 µM | Activity [7]: 27.56% | Activity [8]: 60.46% | Activity [9]: 112.6% | Activity [10]: 115.08% | Activity [11]: 120.67% | GI50 ([12]; read-out: GI50): 14.6 µM | CC50 [12, 24]: > 100 µM | TGI ([12]; read-out: TGI): 42.2 µM | GI50 ([12]; read-out: pGI50 (converted)): 14.8 µM | CC50 [12, 25]: > 100 µM | TGI ([12]; read-out: pTGI (converted)): 42.7 µM | Activity [13]: 77.57% | GI50 ([14]; read-out: GI50): 22.9 µM | CC50 [14, 24]: > 100 µM | TGI ([14]; read-out: TGI): 57.6 µM | GI50 ([14]; read-out: pGI50 (converted)): 22.9 µM | CC50 [14, 25]: > 100 µM | TGI ([14]; read-out: pTGI (converted)): 57.5 µM | Activity [15]: 60.8% | Activity [23]: 92.61% | GI50 ([16]; read-out: GI50): 21.7 µM | CC50 [16, 24]: > 100 µM | TGI ([16]; read-out: TGI): 70.4 µM | GI50 ([16]; read-out: pGI50 (converted)): 21.9 µM | CC50 [16, 25]: > 100 µM | TGI ([16]; read-out: pTGI (converted)): 70.8 µM | Activity [17]: 113.24% | GI50 ([18]; read-out: GI50): 64.7 µM | CC50 [18, 24]: > 100 µM | TGI ([18]; read-out: TGI): > 100 µM | GI50 ([18]; read-out: pGI50 (converted)): 64.6 µM | CC50 [18, 25]: > 100 µM | TGI ([18]; read-out: pTGI (converted)): > 100 µM | GI50 [19]: 3.15 µM | TGI [19]: 8.75 µM | CC50 [19]: 86 µM
